Experiments:
[1] = target: Neuronal acetylcholine receptor; alpha4/beta2 (Rattus norvegicus, UniProt P09483+P12390); test: Displacement of [3H]epibatidine from alpha4beta2 nAChR in rat cortical membranes by beta counting; type: cell membranes, Membrane
In short: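 Rat cortex membranes were washed twice by homogenisation in pH 7.4 phosphate/1 M NaCl/EDTA/EGTA/PMSF buffer and 60,000g spins, then resuspended in pH 7 Tris buffer. Nonspecific binding used 100 nM epibatidine. Filtered on PEI-soaked GF/C. Ki from three independent competition curves (LIGAND).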

[2] = target: Neuronal acetylcholine receptor subunit alpha-7 (Rattus norvegicus, UniProt Q05941); test: Displacement of [125I]-alpha-Bungarotoxin from alpha7 nAChR rat cortical membranes by gamma counting; type: cell membranes, Membrane
In short: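 Rat cortex membranes, prepared by twice-repeated homogenisation and high-speed centrifugation, were pre-incubated with compound for 30 min at r.t. Filtered on PEI-soaked GF/C filters and gamma counted. Ki from three independent competition experiments, fitted together with three saturation experiments by non-linear least squares (LIGAND).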

[3] = target: T1, Muscarinic acetylcholine receptor M1 (Homo sapiens) (UniProt P11229); test: Displacement of [3H]quinuclidinyl benzylate from human muscarinic M1 receptor expressed in CHO cells at 10 uM; type: cell-based
T1 sequence (whole entry): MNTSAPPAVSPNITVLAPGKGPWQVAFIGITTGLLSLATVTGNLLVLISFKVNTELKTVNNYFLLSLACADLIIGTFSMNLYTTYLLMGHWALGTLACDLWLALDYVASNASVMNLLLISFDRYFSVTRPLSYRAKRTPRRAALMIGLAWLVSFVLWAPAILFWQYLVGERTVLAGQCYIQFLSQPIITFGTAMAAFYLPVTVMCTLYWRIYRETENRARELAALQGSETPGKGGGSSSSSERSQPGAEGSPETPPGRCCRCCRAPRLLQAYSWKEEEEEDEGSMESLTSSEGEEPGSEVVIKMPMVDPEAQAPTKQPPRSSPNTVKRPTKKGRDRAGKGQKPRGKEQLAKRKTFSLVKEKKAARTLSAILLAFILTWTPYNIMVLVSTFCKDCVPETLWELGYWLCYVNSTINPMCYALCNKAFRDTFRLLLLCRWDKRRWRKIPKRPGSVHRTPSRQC

[4] = target: T2, Muscarinic acetylcholine receptor M2 (Homo sapiens) (UniProt P08172); test: Displacement of [3H]quinuclidinyl benzylate from human muscarinic M2 receptor expressed in CHO cells at 10 uM; type: cell-based
T2 sequence (whole entry): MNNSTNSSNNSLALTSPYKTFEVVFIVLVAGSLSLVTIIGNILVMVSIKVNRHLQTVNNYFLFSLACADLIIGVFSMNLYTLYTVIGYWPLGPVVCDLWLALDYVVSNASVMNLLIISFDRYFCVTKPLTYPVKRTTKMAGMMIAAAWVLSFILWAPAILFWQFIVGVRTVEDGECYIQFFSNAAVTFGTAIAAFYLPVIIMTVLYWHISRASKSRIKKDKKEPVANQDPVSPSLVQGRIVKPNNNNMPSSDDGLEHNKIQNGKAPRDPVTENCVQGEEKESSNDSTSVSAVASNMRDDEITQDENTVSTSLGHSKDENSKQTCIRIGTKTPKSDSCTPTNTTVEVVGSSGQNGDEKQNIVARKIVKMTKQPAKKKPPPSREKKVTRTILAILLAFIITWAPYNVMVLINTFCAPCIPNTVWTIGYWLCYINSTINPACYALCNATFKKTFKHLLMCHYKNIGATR
In short: (§1)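 Single-concentration preliminary screen on membranes of transfected CHO cells expressing human M2 or M5 receptors, labelled with [3H]quinuclidinyl benzylate. Read-out was percent inhibition of radioligand binding.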

[5] = target: Muscarinic acetylcholine receptor M3 (Homo sapiens) (UniProt P20309); test: Displacement of [3H]quinuclidinyl benzylate from human muscarinic M3 receptor expressed in CHO cells at 10 uM; type: cell-based
[6] = target: T3, Muscarinic acetylcholine receptor M4 (Homo sapiens) (UniProt P08173); test: Displacement of [3H]quinuclidinyl benzylate from human muscarinic M4 receptor expressed in CHO cells at 10 uM; type: cell-based
T3 sequence (whole entry): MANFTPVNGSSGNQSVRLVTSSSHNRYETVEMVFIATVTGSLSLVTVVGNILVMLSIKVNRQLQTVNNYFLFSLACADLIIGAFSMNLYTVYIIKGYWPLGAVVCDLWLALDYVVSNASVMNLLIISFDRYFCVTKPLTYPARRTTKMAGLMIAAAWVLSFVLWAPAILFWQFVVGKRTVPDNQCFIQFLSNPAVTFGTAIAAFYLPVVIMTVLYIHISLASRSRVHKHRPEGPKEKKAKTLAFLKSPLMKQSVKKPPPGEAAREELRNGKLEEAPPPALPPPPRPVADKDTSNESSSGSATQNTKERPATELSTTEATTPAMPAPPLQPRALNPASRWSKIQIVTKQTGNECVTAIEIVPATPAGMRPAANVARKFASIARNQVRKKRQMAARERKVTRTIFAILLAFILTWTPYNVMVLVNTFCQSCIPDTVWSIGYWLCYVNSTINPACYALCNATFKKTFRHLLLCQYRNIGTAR

[7] = target: T4, Muscarinic acetylcholine receptor M5 (Homo sapiens) (UniProt P08912); test: Displacement of [3H]quinuclidinyl benzylate from human muscarinic M5 receptor expressed in CHO cells at 10 uM; type: cell-based; in short: as §1
T4 sequence (whole entry): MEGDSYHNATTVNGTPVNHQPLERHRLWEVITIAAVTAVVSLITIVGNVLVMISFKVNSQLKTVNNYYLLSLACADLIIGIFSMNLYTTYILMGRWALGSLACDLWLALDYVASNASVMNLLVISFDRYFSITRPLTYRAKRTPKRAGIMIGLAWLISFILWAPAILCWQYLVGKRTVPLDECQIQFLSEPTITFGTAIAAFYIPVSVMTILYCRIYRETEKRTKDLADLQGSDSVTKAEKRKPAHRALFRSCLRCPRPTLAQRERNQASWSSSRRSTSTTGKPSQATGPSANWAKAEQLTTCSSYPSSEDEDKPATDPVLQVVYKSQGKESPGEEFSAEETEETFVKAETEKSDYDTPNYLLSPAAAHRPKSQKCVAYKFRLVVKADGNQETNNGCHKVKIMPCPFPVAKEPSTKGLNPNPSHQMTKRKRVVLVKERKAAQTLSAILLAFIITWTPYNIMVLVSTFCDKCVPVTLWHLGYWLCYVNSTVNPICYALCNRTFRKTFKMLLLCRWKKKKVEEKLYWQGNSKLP

Sequence of Neuronal acetylcholine receptor subunit alpha-7 (Q05941 whole entry): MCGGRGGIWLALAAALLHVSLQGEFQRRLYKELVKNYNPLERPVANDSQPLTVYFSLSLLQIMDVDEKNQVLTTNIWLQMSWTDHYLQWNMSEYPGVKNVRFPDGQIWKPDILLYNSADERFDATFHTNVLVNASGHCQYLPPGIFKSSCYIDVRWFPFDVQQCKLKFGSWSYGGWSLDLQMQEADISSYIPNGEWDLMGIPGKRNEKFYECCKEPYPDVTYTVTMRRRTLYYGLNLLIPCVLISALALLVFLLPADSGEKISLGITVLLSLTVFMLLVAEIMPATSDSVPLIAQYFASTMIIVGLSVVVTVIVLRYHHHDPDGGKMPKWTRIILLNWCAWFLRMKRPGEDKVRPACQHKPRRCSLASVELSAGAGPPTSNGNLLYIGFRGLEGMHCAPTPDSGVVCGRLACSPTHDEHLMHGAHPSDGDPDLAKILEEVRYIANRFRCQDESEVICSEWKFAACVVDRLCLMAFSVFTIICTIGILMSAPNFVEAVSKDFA
Sequence of Neuronal acetylcholine receptor; alpha4/beta2 (P09483 whole entry): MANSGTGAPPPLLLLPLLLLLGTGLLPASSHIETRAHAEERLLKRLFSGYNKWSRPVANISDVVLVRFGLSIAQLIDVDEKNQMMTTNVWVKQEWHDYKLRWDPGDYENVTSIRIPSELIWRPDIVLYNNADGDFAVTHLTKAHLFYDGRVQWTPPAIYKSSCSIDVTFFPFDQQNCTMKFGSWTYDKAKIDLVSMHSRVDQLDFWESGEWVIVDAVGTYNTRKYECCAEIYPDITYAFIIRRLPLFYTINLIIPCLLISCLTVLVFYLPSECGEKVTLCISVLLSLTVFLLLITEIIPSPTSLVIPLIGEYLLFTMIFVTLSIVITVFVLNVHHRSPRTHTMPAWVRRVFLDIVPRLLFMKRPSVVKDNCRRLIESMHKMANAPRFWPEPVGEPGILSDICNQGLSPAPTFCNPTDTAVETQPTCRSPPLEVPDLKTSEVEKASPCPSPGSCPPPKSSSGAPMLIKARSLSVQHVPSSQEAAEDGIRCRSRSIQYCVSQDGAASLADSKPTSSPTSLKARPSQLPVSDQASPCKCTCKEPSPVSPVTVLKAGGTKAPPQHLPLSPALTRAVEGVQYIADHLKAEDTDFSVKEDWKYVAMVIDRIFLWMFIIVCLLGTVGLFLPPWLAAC
Sequence of Neuronal acetylcholine receptor; alpha4/beta2 (P12390 whole entry): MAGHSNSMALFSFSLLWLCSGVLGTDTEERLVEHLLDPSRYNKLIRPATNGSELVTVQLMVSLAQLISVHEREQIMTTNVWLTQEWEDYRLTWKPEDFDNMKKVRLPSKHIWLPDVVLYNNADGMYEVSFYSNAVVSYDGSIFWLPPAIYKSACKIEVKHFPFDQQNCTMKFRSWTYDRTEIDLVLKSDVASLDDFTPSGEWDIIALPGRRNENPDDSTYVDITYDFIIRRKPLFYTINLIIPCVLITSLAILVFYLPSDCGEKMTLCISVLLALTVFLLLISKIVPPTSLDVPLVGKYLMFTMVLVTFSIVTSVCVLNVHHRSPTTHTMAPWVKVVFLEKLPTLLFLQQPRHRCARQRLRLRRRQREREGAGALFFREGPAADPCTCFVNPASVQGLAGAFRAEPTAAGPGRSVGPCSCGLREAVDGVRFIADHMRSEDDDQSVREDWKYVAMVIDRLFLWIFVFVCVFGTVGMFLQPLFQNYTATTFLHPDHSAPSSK
Sequence of Muscarinic acetylcholine receptor M3 (Homo sapiens) (P20309 whole entry, looked up): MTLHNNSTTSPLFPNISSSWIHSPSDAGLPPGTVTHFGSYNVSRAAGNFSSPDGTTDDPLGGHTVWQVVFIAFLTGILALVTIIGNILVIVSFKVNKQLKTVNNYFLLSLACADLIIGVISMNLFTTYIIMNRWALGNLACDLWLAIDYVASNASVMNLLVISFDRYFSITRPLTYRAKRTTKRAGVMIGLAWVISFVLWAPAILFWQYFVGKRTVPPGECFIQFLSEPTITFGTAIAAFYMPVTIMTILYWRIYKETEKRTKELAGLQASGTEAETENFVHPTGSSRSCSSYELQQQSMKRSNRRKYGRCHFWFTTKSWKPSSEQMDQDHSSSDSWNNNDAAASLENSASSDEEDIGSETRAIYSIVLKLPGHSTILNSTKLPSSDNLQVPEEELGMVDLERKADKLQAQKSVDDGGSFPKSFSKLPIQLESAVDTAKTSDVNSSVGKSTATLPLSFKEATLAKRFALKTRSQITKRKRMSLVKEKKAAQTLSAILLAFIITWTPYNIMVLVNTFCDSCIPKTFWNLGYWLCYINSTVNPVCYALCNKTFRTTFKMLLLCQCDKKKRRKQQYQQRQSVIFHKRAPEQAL

SMILES: CC(C)(C)OC1=NO[C@H]([C@@H]2CCCN2)C1
- Ki [1]: 184 µM
- Ki [2]: > 500 µM
- Activity [3]: < 50%
- Activity [4]: < 50%
- Activity [5]: < 50%
- Activity [6]: < 50%
- Activity [7]: < 50%

SMILES: CC1=NO[C@H]([C@@H]2CCCN2)C1
- Ki [1]: 5.1 µM
- Ki [2]: 0.44 µM
- Activity [3]: < 50%
- Activity [4]: < 50%
- Activity [5]: < 50%
- Activity [6]: < 50%
- Activity [7]: < 50%

SMILES: CC1=NO[C@@H]([C@@H]2CCCN2C)C1
- Ki [1]: 12 µM
- Ki [2]: 325 µM
- Activity [3]: < 50%
- Activity [4]: < 50%
- Activity [5]: < 50%
- Activity [6]: < 50%
- Activity [7]: < 50%

SMILES: COC1=NO[C@H]([C@@H]2CCCN2)C1
- Ki [1]: 50 µM
- Ki [2]: 11.3 µM
- Activity [3]: < 50%
- Activity [4]: < 50%
- Activity [5]: < 50%
- Activity [6]: < 50%
- Activity [7]: < 50%

SMILES: COC1=NO[C@@H]([C@@H]2CCCN2)C1
- Ki [1]: 28 µM
- Ki [2]: 277 µM
- Activity [3]: < 50%
- Activity [4]: < 50%
- Activity [5]: < 50%
- Activity [6]: < 50%
- Activity [7]: < 50%

SMILES: CN1CCC[C@H]1[C@H]1CC(Br)=NO1
- Ki [1]: 3.8 µM
- Ki [2]: 43 µM
- Activity [3]: < 50%
- Activity [4]: < 50%
- Activity [5]: < 50%
- Activity [6]: < 50%
- Activity [7]: < 50%

SMILES: COC1=NO[C@@H]([C@@H]2CCCN2C)C1
- Ki [1]: 10.3 µM
- Ki [2]: 2.9 µM
- Activity [3]: < 50%
- Activity [4]: < 50%
- Activity [5]: < 50%
- Activity [6]: < 50%
- Activity [7]: < 50%

SMILES: BrC1=NO[C@@H]([C@@H]2CCCN2)C1
- Ki [1]: 4.2 µM
- Ki [2]: 35 µM
- Activity [3]: < 50%
- Activity [4]: < 50%
- Activity [5]: < 50%
- Activity [6]: < 50%
- Activity [7]: < 50%

SMILES: CC1=NO[C@@H]([C@@H]2CCCN2)C1
- Ki [1]: 18 µM
- Ki [2]: 40 µM
- Activity [3]: < 50%
- Activity [4]: < 50%
- Activity [5]: < 50%
- Activity [6]: < 50%
- Activity [7]: < 50%

Reference: ChEMBL document CHEMBL1629483, “Synthesis of novel chiral Δ2-isoxazoline derivatives related to ABT-418 and estimation of their affinity at neuronal nicotinic acetylcholine receptor subtypes” (Eur J Med Chem, 2010)
